Screening data as filed in PubChem BioAssay.
SUMO1-SIM PPI – modulators of SUMO1 protein-protein interactions, primary screen, biochemical, uHTS; SUMO1 binding to a labelled peptide, TR-FRET, 1 h; AID 602429, 2012; inhibition, % at 20 µM; 0.33% of 360,000 active; in the data active means inhibition above about 37%
Target sequence (P63165 whole entry, looked up): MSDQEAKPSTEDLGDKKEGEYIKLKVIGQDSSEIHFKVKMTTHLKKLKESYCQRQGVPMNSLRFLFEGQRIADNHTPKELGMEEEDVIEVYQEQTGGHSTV
DNMT1 block – human DNMT1 methyltransferase inhibitors, primary screen, biochemical, molecular beacon, fluorescence, HinP1I cleavage, uHTS; DNA (cytosine-5)-methyltransferase 1 (Homo sapiens), P26358; inhibition (reported as % activation of signal), % at 10 µM; 0.83% of 360,000 active; in the data active means inhibition above about 50%
STEP block – STEP phosphatase inhibitors, primary screen, biochemical, fluorescence intensity, uHTS; Tyrosine-protein phosphatase non-receptor type 5 (Homo sapiens), P54829; recombinant STEP, OMFP fluorogenic substrate; inhibition, % at 20 µM; 0.25% of 360,000 active; AID 588621, 2011;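 active means inhibition at 20 µM, scaled per plate between control wells, above about 37%, limit read from the data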
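Assay system: isolated STEP enzyme / Timing: 20 min at room temperature, dark / Doses: 20 µM, 1% DMSO / Technique: fluorescence intensity, excitation 480 nm, emission 540 nm / Reagent: fluorogenic phosphatase substrate OMFP at 25 µM final / Measure: percent inhibition scaled to no-enzyme and uninhibited-enzyme controls, plate-pattern corrected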
Scp-1 inhibitor – Scp-1 phosphatase inhibitors, primary screen, biochemical, colorimetric, uHTS; 0.88% of 340,000 active; inhibition, % at 20 µM; Recombinant Scp1, phosphopeptide, malachite green phosphate absorbance;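 active means inhibition above about 50% at 20 µM, limit read from the data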
Target sequence (Q9GZU7 76-261 limits assumed): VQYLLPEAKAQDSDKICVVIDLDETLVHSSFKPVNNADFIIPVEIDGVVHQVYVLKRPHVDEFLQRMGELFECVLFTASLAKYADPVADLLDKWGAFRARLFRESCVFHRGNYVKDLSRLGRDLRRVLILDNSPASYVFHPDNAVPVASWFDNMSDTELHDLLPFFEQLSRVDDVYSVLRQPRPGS
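assay system = SCP-1 phosphatase catalytic domain, residues 76-261 | buffer or medium = 50 mM Tris acetate pH 5.5, 0.005% Tween-20, 10 mM MgCl2 | incubation = enzyme reaction 45 min at room temperature, colour 5 min, stabilisation 30 min | signal = Phosphate-binding colour reagent, absorbance read at 630 nm | measure = % inhibition at 20 µM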
LMPTP block – LMPTP phosphatase inhibitors, primary screen, biochemical, fluorescence intensity, uHTS | inhibition, % at 20 µM | recombinant LMPTP-A, OMFP fluorogenic substrate | 0.22% of 360,000 active;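 active means compounds that cut the enzyme signal by at least half of the control window in the single-dose screen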
Target sequence (P24666 whole entry, looked up): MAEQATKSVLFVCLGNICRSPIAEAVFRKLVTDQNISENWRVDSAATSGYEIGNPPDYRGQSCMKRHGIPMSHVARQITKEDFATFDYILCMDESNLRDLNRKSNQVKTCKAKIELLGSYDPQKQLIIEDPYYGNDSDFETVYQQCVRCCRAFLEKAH
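Test system: LMPTP-A phosphatase enzyme; input: 0.625 nM LMPTP-A final; reagent: OMFP substrate, 400 µM final; compound dosing: 20 µM single dose, 3% DMSO; incubation: 50 min dark incubation at room temperature; measured by: endpoint fluorescence intensity from OMFP dephosphorylation; measure: % inhibition relative to no-enzyme and uninhibited control wells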
DNMT1 interf DR – spectral interference with molecular beacon fluorescence, dose response, artefact control for DNMT1 inhibitor project, biochemical, fluorescent molecular beacon; shares compounds with DNMT1 block; spectral interference counter-screen; IC50, µM; 200 tested, under 10 active; AID 602382, 2012; call rule not given here
DNMT1 inh conf – DNMT1 methyltransferase inhibitor retest, confirmation, biochemical, molecular beacon, fluorescence, single concentration | inhibition, % at 10 µM | 8% of 2,300 active | AID 602385, 2012 | DNMT1 molecular beacon HinP1I cleavage | shares compounds with DNMT1 block;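 active means average inhibition of at least 30% in the single-concentration confirmation test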
Beacon interf – counter-screen for DNMT1 inhibitors: spectral interference | shares compounds with DNMT1 block | DNMT1 molecular beacon spectral interference counterscreen, fluorescence 485/520 | activation (fluorescence interference), % at 10 µM | 1% of 2,300 active;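 active means activation of at least 30% at 10 µM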;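 further: DNMT1 catalytic domain with a HinP1I cleavage step and a FAM/dabcyl DNA beacon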
Hits are given with their value; i = inactive; nt = no result given. Sampled rows, rich in hits. Any-hit rate of the full collection: about 1.7%.

SMILES	SUMO1-SIM PPI	DNMT1 block	STEP block	Scp-1 inhibitor	LMPTP block	DNMT1 inh conf	Beacon interf	others
N#Cc1nnn(-c2ccc(Cl)cc2)c1N	i	90	i	i	i	i	i
Cc1ccc(Sc2ccc(/C=C3/C(=O)NN(c4ccccc4)C3=O)o2)cc1	i	65	i	i	i	i	i
CC(C)NC(=S)NN(c1ccccc1)c1ccccc1	i	108.4	i	i	i	i	i
C=CCn1c(=O)c(C(=O)NC(C)c2ccccc2)c(O)c2ccccc21 (centres undefined)	i	83.7	i	i	i	i	i
O=C(C[n+]1cccc(C(=O)Nc2ccccc2)c1)c1ccc(Cl)cc1	i	nt	nt	nt	i	nt	nt
CNc1ccc(Br)cc(C(=O)/C=C/c2ccc(OC)cc2)c1=O	i	i	i	i	i	nt	nt
Cc1ccc(C)c(S(=O)(=O)NCCOc2nc(NC(C)C)nc(NC(C)C)n2)c1	i	i	i	i	i	nt	nt
Cc1ccc(C)c(Cn2nnc3c(=O)[nH]c(C(=O)NCc4ccco4)nc32)c1	i	52	i	i	i	i	i
CC(c1nc2ccccc2[nH]1)N(C(=O)C1=NNC(=O)CC1)c1ccccc1 (centres undefined)	i	i	i	nt	i	nt	nt
COc1cccc2cc(C(=O)Nc3cc(Cl)ccc3N3CCOCC3)c(=O)oc12	i	55	i	i	i	i	i
O=C(Cc1nnc(NC(=O)Nc2ccc(Cl)cc2)s1)NCc1ccccc1	i	i	i	i	i	i	i
CCOc1cccc2cc(-c3nnc(NCc4ccc5c(c4)OCO5)s3)c(=O)oc12	i	69.6	i	i	i	i	i
COC1OC(c2ccccc2)=C(c2ccc(C(N)=O)cc2)c2ccc(F)cc21 (centres undefined)	i	nt	nt	nt	i	nt	nt
O=C1C=C(Nc2ccccc2O)c2ccccc2C1=O	i	i	i	i	i	nt	nt
COc1ccccc1CCC(=O)OCC(=O)Nc1cc(C)nn1-c1ccccc1	i	i	i	i	i	nt	nt
COc1ccccc1Cc1c(-c2ccco2)nc2ccc(Br)cn12	i	71	i	nt	i	i	i
Cc1nnn(-c2nonc2N)c1C(=O)N/N=C/c1cccc2ccccc12	i	60	i	i	i	i	i
Cc1cc(C)n2nc(C(=O)N/N=C/c3c4ccccc4cc4ccccc34)nc2n1	i	92	i	i	i	i	i
CCS(=O)(=O)c1ccc(-c2cccc(NC(=O)COc3ccc(Cl)cc3)c2)nn1	i	i	i	i	i	nt	nt
O=C(CCCN1C(=O)/C(=C\c2ccco2)SC1=S)Nc1ccc(O)cc1C(=O)O	64	99	43	69	i	i	i
O=S(=O)(c1cc(O)ccc1O)c1cccc2c(S(=O)(=O)c3cc(O)ccc3O)cccc12	58.1	95.4	83.7	69.0	74.6	83.2	i	DNMT1 interf DR=i
COc1ccc(Nc2ccc(OC)cc2)cc1	i	56	i	i	i	i	i
CCCC1=Nc2cc(C(=O)N3CCN(c4ccccn4)CC3)ccc2Sc2ccc(C)cc21	i	i	i	i	i	nt	nt
CN(C(=O)c1cccc(NC(=O)Cc2ccc(NC(=O)C3CCCN(C(=O)C4CCCCC4)C3)cc2)c1)C1CCC1 (centres undefined)	i	i	i	i	i	nt	nt
CCOC(=O)c1c(NC(=O)C2CCCO2)sc(C(=O)OC(C)(C)C)c1C (centres undefined)	i	51	i	i	i	i	i
SMILES	SUMO1-SIM PPI	DNMT1 block	STEP block	Scp-1 inhibitor	LMPTP block	DNMT1 inh conf	Beacon interf	others
CN(C)c1ccc(C(CNC(=O)c2ccco2)N2CCCC2)cc1 (centres undefined)	i	i	i	i	i	nt	nt
NC(=O)CC(NC(=O)Cc1cccc2ccccc12)c1ccc(NC2CCCCCCC2)c([N+](=O)[O-])c1 (centres undefined)	i	60	i	i	i	i	i
CSc1nc(NCCN(C)C)c2sc3nc(-c4ccco4)c4c(c3c2n1)CCC4	i	i	i	i	i	nt	nt
O=C(CCCNC(=O)c1ccc(Cl)cc1)Nc1nccs1	i	i	i	i	i	nt	nt
CC(C)OCCCn1c(=N)c(C(N)=S)cc2c(=O)n3ccccc3nc21	i	64.3	i	i	i	i	i
CCOc1ccc(NC(=O)c2cccc(-n3cccc3)c2)cc1S(=O)(=O)N1CCOCC1	57	102	i	nt	i	81	i	DNMT1 interf DR=i
O=C(/C=C/c1ccco1)Nc1scc(-c2ccccc2)c1C(=O)O	i	82	i	i	i	i	i
CCn1c(SCC(=O)N(C)c2ccccc2)nc2c([nH]c3ccccc32)c1=O	i	i	i	i	i	nt	nt
CN(C)c1ccc(/C=N/NC(=O)c2cc(=O)[nH]c3ccccc23)cc1	i	i	i	i	i	nt	nt
CC[C@@H](NC(=O)Cn1cc(C)c(=O)[nH]c1=O)c1ccccc1	i	i	i	i	i	nt	nt
COc1ccccc1C(=O)NC(=S)Nc1ccc(N2CCCC2)cc1	i	68	i	i	i	i	i
Cc1c(NS(=O)(=O)c2cc(C(=O)OCC(=O)c3ccccc3F)ccc2Cl)c(=O)n(-c2ccccc2)n1C	i	63.2	i	nt	i	i	i
CCn1c(=S)sc2c(=O)n(CC(=O)Nc3cccc(OC)c3)c(C)nc21	i	i	i	i	i	nt	nt
[O-][n+]1cccc2cccc(O)c21	i	i	i	i	i	nt	nt
CCCCCCNC(=O)O[C@H]1C[C@@H]2C(=O)N(c3ccccc3)C(=O)[C@@H]2[C@@H]2CN(S(=O)(=O)c3ccc(C)cc3)C[C@]12O	i	75.6	i	nt	i	i	i
CCCC(=O)Nc1ccc(-c2nc3cc(C)c(C)cc3o2)cc1	i	56	i	i	i	i	i
COc1ccc(/C=C/C(=O)C(C)(C)C)cc1OC	i	50	i	i	i	i	i
CCN(c1ccccc1)S(=O)(=O)c1cccc(C(=O)NCC(c2ccc(F)cc2)N2CCOCC2)c1 (centres undefined)	i	i	i	i	i	nt	nt
Cc1cccc(-c2nc3sc(C)cc3c(=O)o2)c1	i	i	i	i	i	nt	nt
